Assay results reported in ChEMBL document CHEMBL1833916, “Synthesis and biological evaluation of 4-piperidinecarboxylate and 4-piperidinecyanide derivatives for T-type calcium channel blockers” (Bioorg Med Chem Lett, 2011).
Activity calls are given as the source filed them. No cut-off for these calls is given here.

How the values were obtained:
[1] = target: T1, Voltage-dependent T-type calcium channel subunit alpha-1G (Homo sapiens, UniProt O43497); experiment: Inhibition of T-type calcium channel alpha1G expressed in human HEK293 cells assessed as KCl-induced depolarization at 10 uM after 60 mins by FDSS6000 assay; type: cell-based
[2] = target: Voltage-gated inwardly rectifying potassium channel KCNH2 (Homo sapiens, UniProt Q12809); experiment: Inhibition of human ERG by patch clamp assay
[3] = Metabolic stability in human hepatic microsomes at 1 uM after 60 mins by LC-MS/MS analysis; type: ADME, Liver; settings: 1 h
Summary of the method: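 Human liver microsomes (0.5 mg/ml) with compound (1 μM) in 0.1 M potassium phosphate, pH 7.4, at 37 °C; started with β-NADPH (1.2 mM). Sampled at 0, 5, 15, 30 and 60 min, quenched with acetonitrile containing internal standard, analysed by LC–MS/MS. Reported as % parent remaining; mean of duplicate experiments.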

Rattus norvegicus [4] = experiment: Antiallodynic activity in rat spinal nerve ligation model of neuropathic pain assessed as suppression of mechanical allodynia at 100 mg/kg, po after 5 hrs; type: functional, organism-based; set-up: dose 100 mg/kg
Summary of the method: (§1)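 Rats with induced neuropathic pain, dosed orally at 100 mg/kg (n = 5 per group), with gabapentin 100 mg/kg po as reference. Mechanical and cold allodynia were followed over days after nerve injury and hours after dosing. Significance was tested by unpaired t-test (P < 0.05).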

Rattus norvegicus [5] = experiment: Antiallodynic activity in rat spinal nerve ligation model of neuropathic pain assessed as inhibition of cold allodynia at 100 mg/kg, po after 5 hrs; type: functional, organism-based; set-up: dose 100 mg/kg; summary of the method: as §1
[6] = target: T1, Voltage-dependent T-type calcium channel subunit alpha-1G; experiment: Inhibition of T-type calcium channel alpha1G expressed in human HEK293 cells assessed as KCl-induced depolarization after 60 mins by FDSS6000 assay; type: cell-based

T1 sequence (O43497 whole entry): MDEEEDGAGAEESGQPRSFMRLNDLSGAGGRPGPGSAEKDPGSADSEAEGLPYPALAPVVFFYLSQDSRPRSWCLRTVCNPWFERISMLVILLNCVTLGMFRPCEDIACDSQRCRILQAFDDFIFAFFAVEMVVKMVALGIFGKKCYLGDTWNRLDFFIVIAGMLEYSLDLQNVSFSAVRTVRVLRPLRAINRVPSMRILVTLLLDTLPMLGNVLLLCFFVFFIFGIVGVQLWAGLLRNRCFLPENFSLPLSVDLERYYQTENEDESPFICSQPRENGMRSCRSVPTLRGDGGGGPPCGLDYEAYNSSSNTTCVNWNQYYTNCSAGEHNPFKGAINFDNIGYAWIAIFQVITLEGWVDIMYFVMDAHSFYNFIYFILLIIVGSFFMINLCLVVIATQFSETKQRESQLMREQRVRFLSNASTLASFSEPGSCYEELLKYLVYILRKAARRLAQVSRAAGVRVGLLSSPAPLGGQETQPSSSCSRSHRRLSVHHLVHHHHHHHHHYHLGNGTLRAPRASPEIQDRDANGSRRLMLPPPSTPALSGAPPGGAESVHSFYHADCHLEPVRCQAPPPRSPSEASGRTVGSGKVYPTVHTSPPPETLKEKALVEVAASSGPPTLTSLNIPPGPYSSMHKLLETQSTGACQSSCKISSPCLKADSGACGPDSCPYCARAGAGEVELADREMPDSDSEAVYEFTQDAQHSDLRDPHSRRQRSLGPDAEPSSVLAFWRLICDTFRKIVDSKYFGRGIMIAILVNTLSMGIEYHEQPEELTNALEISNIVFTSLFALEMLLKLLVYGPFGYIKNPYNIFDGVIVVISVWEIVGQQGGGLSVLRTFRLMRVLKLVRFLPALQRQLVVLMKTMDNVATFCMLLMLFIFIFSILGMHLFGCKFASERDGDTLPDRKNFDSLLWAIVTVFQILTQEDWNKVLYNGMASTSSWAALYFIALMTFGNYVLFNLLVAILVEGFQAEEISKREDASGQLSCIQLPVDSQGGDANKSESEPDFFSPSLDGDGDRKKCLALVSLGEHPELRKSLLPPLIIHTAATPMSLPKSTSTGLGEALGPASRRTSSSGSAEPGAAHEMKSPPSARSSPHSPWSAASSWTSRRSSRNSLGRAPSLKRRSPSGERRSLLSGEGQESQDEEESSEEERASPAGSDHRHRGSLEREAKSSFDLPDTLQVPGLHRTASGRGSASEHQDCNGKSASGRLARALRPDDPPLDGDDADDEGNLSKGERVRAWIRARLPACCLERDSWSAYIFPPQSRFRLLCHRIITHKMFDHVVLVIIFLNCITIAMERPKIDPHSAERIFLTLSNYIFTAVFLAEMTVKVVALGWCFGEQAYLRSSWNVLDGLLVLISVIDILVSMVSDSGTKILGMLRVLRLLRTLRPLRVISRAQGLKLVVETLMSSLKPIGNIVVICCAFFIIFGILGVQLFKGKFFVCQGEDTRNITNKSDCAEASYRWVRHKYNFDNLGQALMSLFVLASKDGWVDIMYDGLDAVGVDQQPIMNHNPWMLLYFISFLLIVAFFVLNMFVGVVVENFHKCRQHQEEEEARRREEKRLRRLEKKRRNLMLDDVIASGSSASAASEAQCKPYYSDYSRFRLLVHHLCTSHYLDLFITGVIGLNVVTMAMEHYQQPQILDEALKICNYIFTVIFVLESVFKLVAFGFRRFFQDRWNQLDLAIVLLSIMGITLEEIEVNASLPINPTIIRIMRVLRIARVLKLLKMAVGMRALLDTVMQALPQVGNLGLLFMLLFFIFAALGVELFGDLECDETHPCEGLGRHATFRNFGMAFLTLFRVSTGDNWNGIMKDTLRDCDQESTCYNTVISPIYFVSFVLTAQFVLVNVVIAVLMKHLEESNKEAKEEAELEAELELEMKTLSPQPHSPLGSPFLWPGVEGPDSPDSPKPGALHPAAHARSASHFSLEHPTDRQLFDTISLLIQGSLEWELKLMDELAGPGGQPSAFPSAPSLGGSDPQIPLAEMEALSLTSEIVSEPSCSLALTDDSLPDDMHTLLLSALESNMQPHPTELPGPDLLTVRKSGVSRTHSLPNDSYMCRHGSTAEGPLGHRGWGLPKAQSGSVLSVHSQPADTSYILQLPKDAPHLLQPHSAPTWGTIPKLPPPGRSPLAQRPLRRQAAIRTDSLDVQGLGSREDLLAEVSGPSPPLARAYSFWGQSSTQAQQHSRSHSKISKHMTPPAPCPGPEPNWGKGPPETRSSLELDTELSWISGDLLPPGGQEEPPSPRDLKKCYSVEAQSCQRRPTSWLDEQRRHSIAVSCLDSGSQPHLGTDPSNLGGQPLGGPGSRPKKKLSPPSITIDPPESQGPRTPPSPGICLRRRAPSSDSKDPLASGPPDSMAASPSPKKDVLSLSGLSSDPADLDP
Sequence of Voltage-gated inwardly rectifying potassium channel KCNH2 (Q12809 whole entry): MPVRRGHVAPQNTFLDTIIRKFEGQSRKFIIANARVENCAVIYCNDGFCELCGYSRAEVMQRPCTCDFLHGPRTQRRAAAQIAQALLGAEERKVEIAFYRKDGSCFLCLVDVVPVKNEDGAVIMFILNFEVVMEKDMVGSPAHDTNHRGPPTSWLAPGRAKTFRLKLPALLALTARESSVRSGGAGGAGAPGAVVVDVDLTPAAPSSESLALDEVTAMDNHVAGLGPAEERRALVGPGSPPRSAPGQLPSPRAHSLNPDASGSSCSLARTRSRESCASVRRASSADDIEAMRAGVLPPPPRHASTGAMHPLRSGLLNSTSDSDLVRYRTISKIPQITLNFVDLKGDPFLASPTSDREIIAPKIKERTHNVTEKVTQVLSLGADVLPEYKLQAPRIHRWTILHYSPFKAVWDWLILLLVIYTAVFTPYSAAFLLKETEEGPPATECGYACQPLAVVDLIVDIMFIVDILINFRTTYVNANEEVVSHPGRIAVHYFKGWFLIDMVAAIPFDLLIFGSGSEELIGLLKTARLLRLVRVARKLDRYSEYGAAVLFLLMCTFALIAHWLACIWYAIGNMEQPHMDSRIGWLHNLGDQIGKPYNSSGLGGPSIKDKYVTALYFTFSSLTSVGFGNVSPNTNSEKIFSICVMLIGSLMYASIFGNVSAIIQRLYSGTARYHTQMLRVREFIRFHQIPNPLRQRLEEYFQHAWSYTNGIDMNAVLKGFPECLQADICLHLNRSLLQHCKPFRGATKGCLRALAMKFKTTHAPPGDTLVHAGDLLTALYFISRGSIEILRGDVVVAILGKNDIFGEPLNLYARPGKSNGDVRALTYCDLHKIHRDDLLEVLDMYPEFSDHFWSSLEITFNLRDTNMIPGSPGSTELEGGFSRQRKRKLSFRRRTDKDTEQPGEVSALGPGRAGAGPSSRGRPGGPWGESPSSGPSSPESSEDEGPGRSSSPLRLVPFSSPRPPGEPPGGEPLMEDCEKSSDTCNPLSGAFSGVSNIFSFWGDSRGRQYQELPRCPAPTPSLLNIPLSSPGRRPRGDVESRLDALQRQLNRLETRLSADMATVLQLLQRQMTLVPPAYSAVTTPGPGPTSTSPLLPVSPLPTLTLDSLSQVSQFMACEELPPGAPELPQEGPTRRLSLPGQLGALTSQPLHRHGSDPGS

CC(C)Cc1cc(C(=O)NCC2(C#N)CCN(Cc3ccccc3C(F)(F)F)CC2)nn1-c1ccccc1
inhibition [1]: 45.4% | IC50 [2]: 4760 nM

COc1cccc(CN2CCC(C#N)(CNC(=O)c3cc(OC)cc(OC)c3)CC2)c1
inhibition [1]: 60.4%

N#CC1(CNC(=O)c2cc(Cl)cc(Cl)c2)CCN(Cc2cccc(C(F)(F)F)c2)CC1
inhibition [1]: 8.76%

COc1cc(OC)cc(C(=O)NCC2(C#N)CCN(CCc3ccccc3)CC2)c1
inhibition [1]: 61.9% | Stability [3]: Unstable | IC50 [2]: 1570 nM

COC(=O)C1(CNC(=O)c2cc(OC)cc(OC)c2)CCN(Cc2ccccc2OC)CC1
inhibition [1]: 46.8% | IC50 [2]: 1900 nM

N#CC1(CNC(=O)c2cc(Cl)cc(Cl)c2)CCN(CCc2ccccc2)CC1
inhibition [1]: 71.8% | IC50 [2]: 360 nM

COc1cc(OC)cc(C(=O)NCC2(C(=O)O)CCN(Cc3ccc(C(F)(F)F)cc3)CC2)c1.Cl
Activity (Rattus norvegicus [4]): Active | inhibition (Rattus norvegicus [5]): Active | IC50 [6]: 7310 nM | Stability [3]: Stable

COC(=O)C1(CNC(=O)c2cc(Cl)cc(Cl)c2)CCN(Cc2ccc(OC)cc2)CC1
inhibition [1]: 74.5%

COC(=O)C1(CNC(=O)c2cc(OC)cc(OC)c2)CCN(Cc2cccc(OC)c2)CC1
inhibition [1]: 56.2% | IC50 [2]: 310 nM

COC(=O)C1(CNC(=O)c2cc(Cl)cc(Cl)c2)CCN(Cc2cccc(OC)c2)CC1
inhibition [1]: 73% | IC50 [2]: 360 nM

COC(=O)C1(CNC(=O)c2cc(OC)cc(OC)c2)CCN(Cc2ccc(OC)cc2)CC1
inhibition [1]: 59% | IC50 [2]: 480 nM

COC(=O)C1(CNC(=O)c2cc(Cl)cc(Cl)c2)CCN(Cc2ccccc2OC)CC1
inhibition [1]: 68.5% | IC50 [2]: 160 nM

COC(=O)C1(CNC(=O)c2cc(OC)cc(OC)c2)CCN(Cc2cccc(C(F)(F)F)c2)CC1
inhibition [1]: 72% | Stability [3]: Unstable | IC50 [2]: 2800 nM

COC(=O)C1(CNC(=O)c2cc(Cl)cc(Cl)c2)CCN(Cc2ccc(C(F)(F)F)cc2)CC1
inhibition [1]: 43.3% | IC50 [2]: 290 nM

CC(C)Cc1cc(C(=O)NCC2(C#N)CCN(CCc3ccccc3)CC2)nn1-c1ccccc1
inhibition [1]: 61.9%

N#CC1(CNC(=O)c2cc(Cl)cc(Cl)c2)CCN(Cc2ccc(C(F)(F)F)cc2)CC1
inhibition [1]: 8.7%

COc1ccc(CN2CCC(C#N)(CNC(=O)c3cc(CC(C)C)n(-c4ccccc4)n3)CC2)cc1
inhibition [1]: 53%

CC(C)Cc1cc(C(=O)NCC2(C#N)CCN(Cc3cccc(C(F)(F)F)c3)CC2)nn1-c1ccccc1
inhibition [1]: 15.8%

COc1ccc(CN2CCC(C#N)(CNC(=O)c3cc(Cl)cc(Cl)c3)CC2)cc1
inhibition [1]: 16.1%

COc1cc(OC)cc(C(=O)NCC2(C#N)CCN(Cc3ccc(C(F)(F)F)cc3)CC2)c1
inhibition [1]: 13.9%

COc1cc(OC)cc(C(=O)NCC2(C#N)CCN(Cc3cccc(C(F)(F)F)c3)CC2)c1
inhibition [1]: 15.8%

CC1(C)Oc2ccccc2C=C1CN1CCC(C#N)(CNC(=O)c2cc(Cl)cc(Cl)c2)CC1
inhibition [1]: 13.6%

N#CC1(CNC(=O)c2cc(Cl)cc(Cl)c2)CCN(Cc2ccccc2C(F)(F)F)CC1
inhibition [1]: 9.99%

COC(=O)C1(CNC(=O)c2cc(Cl)cc(Cl)c2)CCN(CC2=Cc3ccccc3OC2(C)C)CC1
inhibition [1]: 33.9% | IC50 [2]: 13800 nM

COC(=O)C1(CNC(=O)c2cc(OC)cc(OC)c2)CCN(Cc2ccccc2C(F)(F)F)CC1
inhibition [1]: 63.6% | Stability [3]: Unstable | IC50 [2]: 4980 nM

COC(=O)C1(CNC(=O)c2cc(Cl)cc(Cl)c2)CCN(Cc2cccc(C(F)(F)F)c2)CC1
inhibition [1]: 72%

COC(=O)C1(CNC(=O)c2cc(OC)cc(OC)c2)CCN(Cc2ccc(C(F)(F)F)cc2)CC1
inhibition [1]: 64.3% | IC50 [6]: 4180 nM | Stability [3]: Unstable

COc1ccc(CN2CCC(C#N)(CNC(=O)c3cc(OC)cc(OC)c3)CC2)cc1
inhibition [1]: 53%

COc1ccccc1CN1CCC(C#N)(CNC(=O)c2cc(CC(C)C)n(-c3ccccc3)n2)CC1
inhibition [1]: 50.9%

COc1cc(OC)cc(C(=O)NCC2(C#N)CCN(Cc3ccccc3OC)CC2)c1
inhibition [1]: 50.9% | IC50 [2]: 920 nM

COc1cccc(CN2CCC(C#N)(CNC(=O)c3cc(CC(C)C)n(-c4ccccc4)n3)CC2)c1
inhibition [1]: 60.4% | IC50 [2]: 1500 nM

NCC1(CC(=O)O)CCCCC1
Activity (Rattus norvegicus [4]): Active | inhibition (Rattus norvegicus [5]): Active

COc1ccccc1CN1CCC(C#N)(CNC(=O)c2cc(Cl)cc(Cl)c2)CC1
inhibition [1]: 19.3%

COC(=O)C1(CNC(=O)c2cc(Cl)cc(Cl)c2)CCN(CCc2ccccc2)CC1
inhibition [1]: 77.2%

COc1cc(OC)cc(C(=O)NCC2(C#N)CCN(Cc3ccccc3C(F)(F)F)CC2)c1
inhibition [1]: 45.4% | IC50 [2]: 4760 nM

COc1cc(OC)cc(C(=O)NCC2(C#N)CCN(CC3=Cc4ccccc4OC3(C)C)CC2)c1
inhibition [1]: 44.3% | IC50 [2]: 4730 nM

COC(=O)C1(CNC(=O)c2cc(OC)cc(OC)c2)CCN(CCc2ccccc2)CC1
inhibition [1]: 65%

COc1cccc(CN2CCC(C#N)(CNC(=O)c3cc(Cl)cc(Cl)c3)CC2)c1
inhibition [1]: 8.33%

CC(C)Cc1cc(C(=O)NCC2(C#N)CCN(Cc3ccc(C(F)(F)F)cc3)CC2)nn1-c1ccccc1
inhibition [1]: 13.9%

COC(=O)C1(CNC(=O)c2cc(Cl)cc(Cl)c2)CCN(Cc2ccccc2C(F)(F)F)CC1
inhibition [1]: 44.1%

CC(C)Cc1cc(C(=O)NCC2(C#N)CCN(CC3=Cc4ccccc4OC3(C)C)CC2)nn1-c1ccccc1
inhibition [1]: 44.3% | IC50 [2]: 4730 nM

COC(=O)C1(CNC(=O)c2cc(OC)cc(OC)c2)CCN(CC2=Cc3ccccc3OC2(C)C)CC1
inhibition [1]: 58%
